A short description of data set [1]: Selectivity index, ratio of IC50 for rat L6 cells to IC50 for chloroquine and pyrimethamine-resistant erythrocytic stages of Plasmodium falciparum K1. In kind it is toxicity, cell-based. As to conditions: L6 cells versus Plasmodium falciparum K1 erythrocytic stages, read-out: Ratio IC50. The gist of the method: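 Selectivity index = IC50 (rat L-6 myoblasts, Alamar blue assay)/IC50 (P. falciparum K1 erythrocytic stages, [3H]hypoxanthine incorporation assay).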

Data set [2] concerns Trypanosoma brucei rhodesiense. Put plainly: Antiprotozoal activity against bloodstream forms of Trypanosoma brucei rhodesiense STIB900 by alamar blue assay. The format is functional, organism-based. The gist of the method: (§1)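 Alamar blue read-out; IC50 determined against bloodstream-form STIB900 trypanosomes, axenically grown L. donovani MHOM/ET/67/L82 amastigotes, or rat skeletal myoblast L-6 cells (cytotoxicity).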
(In general: The colour change of resazurin is a common sign of viable cells or microbes.)

The next data set deals with Trypanosoma cruzi. Put plainly: Antiprotozoal activity against trypomastigote forms of Trypanosoma cruzi Tulahuen C2C4 expressing LacZ by colorimetric CPRG assay.
A short description of data set [3]: Selectivity index, ratio of IC50 for rat L6 cells to IC50 for Trypanosoma brucei rhodesiense STIB900. To be noted: L6 cells versus Trypanosoma brucei rhodesiense STIB900, read-out: Ratio IC50. In kind it is toxicity, cell-based. Put shortly: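 Selectivity index = IC50 (rat L-6 myoblasts)/IC50 (T. b. rhodesiense STIB900 bloodstream forms). Both IC50 values were determined by Alamar blue assay.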

Another data set concerns Plasmodium falciparum. Put plainly: Antiprotozoal activity against chloroquine and pyrimethamine-resistant erythrocytic stages of Plasmodium falciparum K1 by [3H]hypoxanthine incorporation assay. The format is functional, organism-based. The gist of the method:
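P. falciparum K1 (chloroquine- and pyrimethamine-resistant) erythrocytic stages; IC50 determined by [3H]hypoxanthine incorporation assay.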

In a further data set the test system is L6. Put plainly: Cytotoxicity against rat L6 cells. The format is cell-based. The gist of the method:
as §1

The next data set concerns Leishmania donovani. The data set is described as follows: Antiprotozoal activity against amastigotes of Leishmania donovani MHOM/ET/67/L82 by alamar blue assay. In kind it is functional, organism-based. The gist of the method: as §1
Data set [4] has as its system Trypanosoma brucei rhodesiense. Put plainly: Antitrypanosomal activity against Trypanosoma brucei rhodesiense STIB900 infected in NMRI mouse assessed as day of host death after 60 days at 50 mg/kg, po qd for 4 days administered after 3 to 6 days postinfection. In kind it is functional. The gist of the method: (§2)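 Female NMRI mice infected ip with 2 104 bloodstream forms of T. b. rhodesiense STIB900. Groups of four mice were treated ip (4 × 20 mg/kg) or po (4 × 50 mg/kg) on four consecutive days, days 3–6 postinfection. Untreated infected controls were included. Tail blood parasitemia was monitored to day 60. Day of death was recorded (cured mice counted as >60) to give mean survival days.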

For data set [5], the system named is Trypanosoma brucei rhodesiense. The data set is described as follows: Antitrypanosomal activity against Trypanosoma brucei rhodesiense STIB900 infected in NMRI mouse assessed as host survival after 60 days at 50 mg/kg, po qd for 4 days administered after 3 to 6 days postinfection. In kind it is functional, organism-based. Set-up: dose 50 mg/kg. The gist of the method:
(§3)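 Female NMRI mice infected ip with 2 10^4 bloodstream STIB900 forms; groups of four dosed ip (4 × 20 mg/kg) or orally (4 × 50 mg/kg) on days 3–6 post-infection; untreated infected controls. Tail-blood parasitemia followed to day 60; surviving aparasitemic mice at day 60 counted cured; mean survival and relapse days recorded.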

The subject of data set [6] is Trypanosoma brucei rhodesiense. Put plainly: Antitrypanosomal activity against Trypanosoma brucei rhodesiense STIB900 infected in NMRI mouse assessed as day of host death after 60 days at 20 mg/kg, ip qd for 4 days administered after 3 to 6 days postinfection. In kind it is functional. As to conditions: route intraperitoneal. The gist of the method:
as §2

Data set [7] has as its system Trypanosoma brucei rhodesiense. Put plainly: Antitrypanosomal activity against Trypanosoma brucei rhodesiense STIB900 infected in NMRI mouse assessed as host survival after 60 days at 20 mg/kg, ip qd for 4 days administered after 3 to 6 days postinfection. In kind it is functional, organism-based. Set-up: dose 20 mg/kg. The gist of the method: as §3

Molecules are shown by their SMILES. Activity calls are given as the source filed them. No cut-off for these calls is given here.

Broadly, the IC50 is the concentration needed to halve the response being measured. A high value points to a need for much substance.

As to `c1cc(Nc2ccc(NC3=NCCS3)cc2)ccc1NC1=NCCS1`, the selectivity ratio in data set [1] was determined as 21; in data set [3], 4.7. Moreover, the concentration for half-maximal inhibition (IC50) in data set [2] was 11.1 µM; in the data set on Trypanosoma cruzi, 30 µM; in the data set with Plasmodium falciparum it was 2.43 µM; in the data set with L6, 52 µM; in the data set on Leishmania donovani, 120 µM.
For the compound `c1cc(Nc2ccc(NC3=NCCN3OC3CCCCO3)cc2)ccc1NC1=NCCN1OC1CCCCO1` (stereo not given), the results for the selectivity ratio in data set [1] and in [3] were 26 and 17, respectively. In addition, the Activity in data set [4] and in [6] was 7 days throughout. Also, the half-maximal inhibitory concentration (IC50) in [2] came out at 1.18 µM; in the data set on Trypanosoma cruzi it was 24 µM; in the data set on Plasmodium falciparum, 0.75 µM; in the data set on L6, 20 µM; in the data set with Leishmania donovani, 41 µM. For the same compound, the result in data set [5] and in data set [7] was inactive.
In the case of `O=C1c2ccccc2C(=O)N1CCN(OCc1ccccc1)C(=S)Nc1ccc(Nc2ccc(NC(=S)N(CCN3C(=O)c4ccccc4C3=O)OCc3ccccc3)cc2)cc1`, the concentration for half-maximal inhibition (IC50) in data set [2] was 86.7 µM; in the data set on Trypanosoma cruzi, greater than 100 µM; with Plasmodium falciparum it was 1.36 µM; in the data set on L6, greater than 102 µM; in the data set with Leishmania donovani, 36 µM.
With `CON1CCN=C1Nc1ccc(Nc2ccc(NC3=NCCN3OC)cc2)cc1`, the selectivity ratio in [1] stood at 120; in [3] it was 65.6. Besides, the Activity in data set [4] and in [6] was 7 days each time. Moreover, the concentration for half-maximal inhibition (IC50) in [2] was found to be 0.83 µM; in the data set with Trypanosoma cruzi it was 136 µM; in the data set with Plasmodium falciparum, 0.45 µM; with L6, 54 µM; in the data set on Leishmania donovani, 39 µM. The result in data set [5] and in [7] was inactive.
For the compound `ON1CCN=C1Nc1ccc(Nc2ccc(NC3=NCCN3O)cc2)cc1`, the selectivity ratio in data set [1] worked out at 1670; in data set [3] it was 236. Moreover, the Activity in data set [4] came out at 7 days; in data set [6], 25.3 days. The IC50 was 0.37 µM in [2]; greater than 204 µM in the data set with Trypanosoma cruzi; 0.055 µM in the data set with Plasmodium falciparum; 92 µM in the data set with L6; 58 µM with Leishmania donovani. For the same compound, the result in data set [5] and in data set [7] was inactive.
`c1cc(Nc2ccc(NC3=NCCN3)cc2)ccc1NC1=NCCN1`: the selectivity ratio in [1] amounted to 24100; in [3], 3070. In addition, the Activity is 7.75 days in [4] and greater than 60 days in data set [6]. In data set [5], the result was inactive. In addition, it took 0.009 µM to reach half-maximal inhibition in the data set on Plasmodium falciparum (IC50). Besides, in data set [7], the outcome was Active.
In the case of `c1ccc(CON2CCN=C2Nc2ccc(Nc3ccc(NC4=NCCN4OCc4ccccc4)cc3)cc2)cc1`, the selectivity ratio was found to be 56 in [1] and 34.7 in data set [3]. Besides, the Activity in [4] and in [6] was 7 days each time. In addition, the 50% inhibitory concentration (IC50) in data set [2] was 0.32 µM; in the data set with Trypanosoma cruzi, 6.6 µM; in the data set on Plasmodium falciparum, 0.2 µM; in the data set with L6, 11 µM; in the data set on Leishmania donovani, 104 µM. For the same compound, the outcome in data set [5] and in data set [7] was inactive.
Consider `CCON(CCNC(=S)Nc1ccc(Nc2ccc(NC(=S)NCCN(OCC)S(=O)(=O)c3ccccc3[N+](=O)[O-])cc2)cc1)S(=O)(=O)c1ccccc1[N+](=O)[O-]`, for which the selectivity ratio in [1] is 35. Further, the IC50 is 14.9 µM in data set [2]; greater than 104 µM in the data set on Trypanosoma cruzi; 1.94 µM in the data set on Plasmodium falciparum; 67 µM in the data set on L6; 14 µM in the data set on Leishmania donovani.
In the case of `CON(CCN1C(=O)c2ccccc2C1=O)C(=S)Nc1ccc(Nc2ccc(NC(=S)N(CCN3C(=O)c4ccccc4C3=O)OC)cc2)cc1`, the 50% inhibitory concentration (IC50) in [2] is 73.8 µM; in the data set with Trypanosoma cruzi, greater than 124 µM; in the data set on Plasmodium falciparum, 2.64 µM; in the data set with L6, greater than 124 µM; in the data set with Leishmania donovani, 69 µM.
Turning to `CON(CCNC(=S)Nc1ccc(Nc2ccc(NC(=S)NCCN(OC)S(=O)(=O)c3ccccc3[N+](=O)[O-])cc2)cc1)S(=O)(=O)c1ccccc1[N+](=O)[O-]`, the IC50 was 61.3 µM in data set [2]; greater than 108 µM with Trypanosoma cruzi; 1.81 µM in the data set on Plasmodium falciparum; greater than 107 µM with L6; 68 µM with Leishmania donovani.
Take `CCON1CCN=C1Nc1ccc(Nc2ccc(NC3=NCCN3OCC)cc2)cc1`: the selectivity ratio was 68 in [1] and 55 in data set [3]. Besides, the Activity in data set [4] and in [6] was 7 days in each case. Also, the IC50 in data set [2] came to 0.73 µM; in the data set on Trypanosoma cruzi, 87 µM; in the data set on Plasmodium falciparum, 0.59 µM; in the data set with L6 it was 40 µM; in the data set on Leishmania donovani it was 62 µM. For the same compound, the outcome in [5] and in data set [7] was inactive.

(Values after ChEMBL document CHEMBL1649414, “Synthesis and antiprotozoal activity of N-alkoxy analogues of the trypanocidal lead compound 4,4'-bis(imidazolinylamino)diphenylamine with improved human blood-brain barrier permeability” (J Med Chem, 2011).)
